A selection: hits, their analogues and other compounds. The true share with any hit is near 3.4%.
beta cell repl = MIN6 beta-cell proliferation induction; MIN6 cells proliferation, ATPlite luminescence, 48 h; cells starved in 0.2% serum; 100% = growth in 10% serum; proliferation, % at 10 µM; hit rate 0.29% among 330,000; AID 2380;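 active = compounds whose signal lies at least 3.5 SD above the mean of all wells on their plate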;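 note: 0% = DMSO-treated cells in low-serum medium and 100% = 10% serum control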
MC4R antagonist = blocks human MC4R cAMP signaling; P32245; MC4R-expressing cells, MTII-stimulated cAMP, LANCE TR-FRET; inhibition, % at 6.5 µM; hit rate 0.48% among 360,000;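 active = inhibition above its plate's cutoff, the mean of tested wells on that plate plus 3 SD, cut at about 29% in these data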;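 note: 0% = Melanotan II alone and 100% = Melanotan II plus saturating MCL0020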
Target sequence (P32245 whole entry, looked up): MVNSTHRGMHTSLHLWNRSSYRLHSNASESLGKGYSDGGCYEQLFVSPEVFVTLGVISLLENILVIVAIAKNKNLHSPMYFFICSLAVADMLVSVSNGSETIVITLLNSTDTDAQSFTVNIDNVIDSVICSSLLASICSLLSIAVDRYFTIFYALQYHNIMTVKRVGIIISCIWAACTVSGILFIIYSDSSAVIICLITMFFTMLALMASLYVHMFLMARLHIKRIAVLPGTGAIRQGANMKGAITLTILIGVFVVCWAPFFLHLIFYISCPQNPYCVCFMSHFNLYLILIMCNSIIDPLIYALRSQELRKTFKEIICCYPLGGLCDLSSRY
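Material: U2OS-MC4R stable cell line | Reagent: Melanotan II challenge after compound preincubation | Doses: One concentration, 6.5 µM nominal | Incubation: 30-min compound preincubation, 1-h Melanotan II challenge, 1-h detection, room temperature | Signal: TR-FRET cAMP assay | Replicates: One well per compound, no replicates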
MC4R barr agon = agonists of human melanocortin 4 receptor (MC4R) beta-arrestin; hit rate 0.98% among 360,000; activation, % at 8.9 µM; U2OS MC4R beta-arrestin complementation, luminescence; percent of melanotan II response, DMSO zero; P32245;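 active = activation above a per-plate cutoff, the mean activation of sample wells on that plate plus 3 SD, cut at about 8% in these data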
ANO1 activ = mouse TMEM16A channel activation, primary screen; Q8BHY3; HEK293 TMEM16A/YFP-H148Q/I152L, iodide quench fluorescence; stronger effect = lower value; B-score at 10 µM; hit rate 0.3% among 340,000;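 active = fluorescence-ratio B-score plate-corrected deviation score at least 3 library SD below zero, with starting fluorescence score within 5 deviations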;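 note: channel opened by trigger with iodide after compound preincubation; score built on the fluorescence ratio of max minus min over baseline; more negative score means more quench and so TMEM16A activation or potentiation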
ANO1 block = inhibitors of mouse TMEM16A calcium-activated chloride channel. HEK293 TMEM16A/YFP iodide influx fluorescence, ionomycin. normalized B-score (activity score, 25-100; higher = stronger inhibition) at 10 µM. hit rate 1.2% among 310,000;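 active = ratio plate-corrected score three or more library SD toward inhibition, starting fluorescence score within five deviations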;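 note: score derived from kinetic fluorescence span divided by baseline fluorescence per well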
HTR2A ag = agonists of mouse serotonin 5-HT2A receptor (HTR2A); CHO-K1 mHTR2A beta-arrestin complementation, luminescence; percent of 30 µM serotonin response; activation, % at 7.6 µM; hit rate 0.66% among 360,000;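 active = activation above a run cutoff, the mean activation of all tested compounds plus 3 SD, cut at about 14% in these data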;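 note: 0% = plate median of compound wells and 100% = 30 µM serotonin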
Starred values were filed as active, the others as inactive; i = inactive; . = no result given.

SMILES	beta cell repl	MC4R antagonist	MC4R barr agon	ANO1 activ	ANO1 block	HTR2A ag
CCOC(=O)C1(CCCc2ccccc2)CCN(C(=O)CSC)CC1	-1	2	1	i	i	4
O=c1cc(-c2ccc(O)c(O)c2)oc2cc(O[C@@H]3O[C@H](CO)[C@@H](O)[C@H](O)[C@H]3O)cc(O)c12	0	-9	-1	-16*	.	-5
S=C(NNc1ccnc2cc(Cl)ccc12)Nc1ccccc1Cl	0	-2	1	i	25*	-5
OC(CN1CCOCC1)Cn1c2ccccc2c2ccccc21 (stereo unspecified)	-2	3	-1	i	i	3
Cc1ccc(-c2nc(CSCC(=O)N3CCN(c4ccccn4)CC3)c(C)o2)cc1	-6	-3	-2	i	25*	-2
CCOC(=O)Cn1c(=N)n(CCOc2ccc3ccccc3c2)c2ccccc21	-3	-5	9.6*	i	i	-1
Cc1cc(C)c2nc(N(CCCN(C)C)C(=O)c3ccc4c(c3)OCCO4)sc2c1	-7	0	8.4*	i	i	-3
COc1ccc(CCN2C(=O)C=CC2=O)cc1OC	.	14	-4	i	.	-6
O=C(Nc1ccccc1C(=O)N/N=C/c1ccco1)c1ccccc1Cl	0	2	2	i	100*	-1
COc1ccccc1NC(=O)C1CCN(c2ncnc3c2nc2n3CCCCC2)CC1	-1	1	-2	i	i	5
Cc1cccc(C)c1NC(=O)c1cccc(COc2cc(Cl)ccc2Cl)c1	3	-4	12*	i	i	2
CSc1nnc(NC(=O)c2nc(S(=O)(=O)Cc3ccccc3)ncc2Cl)s1	-8	23	-3	i	i	12
O=C(Nc1ccc(Cl)c(S(=O)(=O)N2CCOCC2)c1)c1ccc(OCC2CCCO2)cc1 (stereo unspecified)	1	7	1	i	100*	3
CCON1C(=O)C2(CCCCC2)C(=O)C12C=CCCC2 (stereo unspecified)	.	6	0	i	.	-4
C[C@H](CO)N1C[C@H](C)[C@@H](CN(C)CC2CC2)Oc2c(NC(=O)C3CC3)cccc2C1=O	.	0	0	i	.	2
CCOC(=O)Cc1nn(CCc2ccccn2)c(=O)c2ccccc12	-1	10	-2	i	i	0
N#Cc1cccc(-c2csc(C(O)c3ccc(F)cc3)n2)c1 (stereo unspecified)	.	3	-1	.	.	-2
CCOc1cc(/C=C(\C#N)C(=O)Nc2cccc(C(=O)O)c2)cc(Br)c1OC(=O)c1ccc(OC)cc1	-6	-9	6	i	100*	1
COc1ccccc1-c1cc(C(=O)N2CCc3ccccc3C2)c2ccccc2n1	-3	.	.	.	100*	.
Cc1ccc(C)c(NC(=O)COC(=O)c2cccc(S(=O)(=O)N3CCCC3)c2)c1	.	6	-2	.	.	-3
O=C(CSc1nc2c(sc3ccccc32)c(=O)n1Cc1ccccc1)NCC1CCCO1 (stereo unspecified)	2	2	-2	i	i	12
C#CCOCCOCCOCCNc1nc(N2CCN(C(=O)CCCCCCCCCCNC(=O)[C@H](CO)n3cc(CCCCCN)nn3)CC2)nc(N2CCN(C(=O)CCCCCCCCCCNC(=O)[C@H](CCCN=C(N)N)n3cc(C[C@@H](C)CC)nn3)CC2)n1	-5	.	.	.	100*	.
CC(C)(C)OC(=O)NCC(=O)NNC(=O)C(C(=O)OCc1ccccc1)c1ccccc1 (stereo unspecified)	1	17	0	i	.	-1
CCCCN(C(=O)CCC(=O)Nc1cc(C)on1)C(C(=O)NC(C)(C)C)c1ccccc1Cl (stereo unspecified)	-1	13	0	i	i	-1
O=C(Cn1c(=O)oc2ccccc21)Nc1ccc(Br)cc1	-1	0	-1	i	i	8
SMILES	beta cell repl	MC4R antagonist	MC4R barr agon	ANO1 activ	ANO1 block	HTR2A ag
COc1ccc2nc(NN=C(C)c3ccccn3)cc(C)c2c1	.	0	-3	i	.	-1
OCCCc1nc2ccccc2[nH]1	-2	4	-1	i	i	3
CCC1(C)Cc2c(C#N)c(N)sc(=S)c2CO1 (stereo unspecified)	2	-10	0	-25*	i	3
CC(NCc1ccc(S(N)(=O)=O)cc1)C(=O)Nc1ccc([N+](=O)[O-])cc1Cl (stereo unspecified)	-2	-3	-2	-24*	i	-7
O=C(Nc1cccc(Cl)c1N1CCCC1)c1ccc([N+](=O)[O-])o1	-2	2	0	i	i	4
Cc1cccc(OCC(=O)N(Cc2nnc(-c3ccccc3Cl)o2)C2CC2)c1	-1	8	-1	-29*	.	-1
COC(=O)[C@@H]1[C@@H](C#N)C2(c3ccccc3-c3ccccc32)N(c2ccc(Cl)cc2)N1C#N	-3	1	-1	i	25*	4
CCN(CC)C(=O)c1[nH]cnc1C(=O)N[C@@H](Cc1ccccc1)C(=O)OC(C)(C)C	1	1	-1	i	i	5
O=S(=O)(Nc1ccc(N=Nc2ccccc2)cc1)c1ccccc1	0	0	8.3*	i	i	-4
c1nc2n(n1)C1=C(CCCC1)C1(CCCCC1)N2	1	-11	-1	-4.8*	i	-2
CCOc1ccccc1NC(=O)Nn1cnnc1	0	3	-1	i	i	3
FC(F)(F)c1cccc(CC2CN(Cc3ccccc3)Cc3ccccc3N2c2cc(Cl)cc(Cl)c2)c1 (stereo unspecified)	.	7	2	.	.	-4
COc1cc(NC(=O)c2ccnc(N)c2)cc(C(=O)Nc2cccc(C(F)(F)F)c2)c1	-3	13	-1	i	i	-2
CC(C(=O)Nc1ccccc1)c1ccc(-c2ccccc2)c(F)c1 (stereo unspecified)	-6	5	0	i	100*	-9
CCOC(=O)c1c(C)nc2ccc(Cl)cc2c1-c1ccccc1	-4	7	2	i	i	-5
CC(C(=O)Nc1cccnc1)c1ccc([N+](=O)[O-])cc1 (stereo unspecified)	2	-2	3	i	i	2
COCCNC(=O)C1(C)CCCN(C(=O)c2ccc(N(C)C)cc2)C1 (stereo unspecified)	.	6	1	.	.	4
CCOc1ccccc1NC(=O)C(NCC1CCCCC1)c1ccccc1 (stereo unspecified)	-6	6	-4	i	25*	-6
Nc1ccc2c(c1)C(=O)C(=O)c1ccccc1-2	-4	-44	-1	i	25*	1
O=C(Nc1ncc([N+](=O)[O-])s1)c1ccccc1Br	-3	17	-1	i	100*	2

Screening data (PubChem)
